In ChEMBL document CHEMBL1156120, “18F stilbenes and styrylpyridines for PET imaging of A beta plaques in Alzheimer's disease: a miniperspective” (J Med Chem, 2010):

Test system: not listed separately
Assay: Partition coefficient, log P at pH 7.4
Type: physicochemical
Conditions: octanol/water

| logD | Compound |
| --- | --- |
| 2.95 | CNc1ccc(/C=C/c2ccc(OCC(CO)C[18F])cc2)cc1 (centres undefined) |

Target: Amyloid-beta precursor protein (Homo sapiens, UniProt P05067)
Assay: Binding affinity to Beta amyloid aggregates in Alzheimer's disease patient brain by competitive binding assay
Conditions: not given
In short: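 Competition binding against ¹⁸F-AV-45 (0.04–0.06 nM, diluted in PBS) in postmortem AD brain homogenate (20–25 µg per assay). Competitors were serially diluted 10⁻⁵–10⁻¹⁰ M in PBS with 0.1% bovine serum albumin, in a final volume of 0.5 mL. Inhibition constant (Ki) derived from displacement.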

Sequence of Amyloid-beta precursor protein (P05067 whole entry): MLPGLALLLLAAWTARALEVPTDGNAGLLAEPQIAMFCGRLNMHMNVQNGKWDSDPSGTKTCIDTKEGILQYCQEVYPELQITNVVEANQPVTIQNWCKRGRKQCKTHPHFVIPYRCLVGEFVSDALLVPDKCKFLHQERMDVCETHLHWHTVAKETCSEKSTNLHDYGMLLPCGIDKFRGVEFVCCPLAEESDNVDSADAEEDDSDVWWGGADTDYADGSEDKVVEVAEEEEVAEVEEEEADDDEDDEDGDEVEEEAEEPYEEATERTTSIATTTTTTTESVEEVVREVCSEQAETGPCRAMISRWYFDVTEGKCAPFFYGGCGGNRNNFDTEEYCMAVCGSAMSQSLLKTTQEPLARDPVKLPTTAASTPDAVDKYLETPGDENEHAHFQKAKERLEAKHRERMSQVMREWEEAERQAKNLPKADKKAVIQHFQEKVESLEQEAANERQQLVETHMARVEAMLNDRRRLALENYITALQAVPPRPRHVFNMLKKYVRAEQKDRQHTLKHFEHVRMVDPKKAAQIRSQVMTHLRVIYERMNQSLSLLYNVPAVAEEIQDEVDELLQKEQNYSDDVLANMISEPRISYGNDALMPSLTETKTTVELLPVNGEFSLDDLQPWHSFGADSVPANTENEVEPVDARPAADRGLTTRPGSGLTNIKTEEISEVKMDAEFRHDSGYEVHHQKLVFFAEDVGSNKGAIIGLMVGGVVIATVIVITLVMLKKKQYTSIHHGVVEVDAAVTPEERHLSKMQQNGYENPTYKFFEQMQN

| Compound | Ki [nM] |
| --- | --- |
| CN(C)c1ccc(/C=C/c2ccc(F)cc2)cc1 | 22 |
| CNc1ccc(/C=C/c2ccc(OCCOCCOCCOCCOCCOCCOCCOCCOCCF)cc2)cc1 | 18.5 |
| CC(=C(C#N)C#N)c1ccc2cc(N(C)CCF)ccc2c1 | 172 |
| O=C(O)c1cc(/N=N/c2ccc(-c3ccc(/N=N/c4ccc(O)c(C(=O)O)c4)cc3)cc2)ccc1O [CHRYSAMINE G] | > 1000 |
| COc1ccc(/C=C/c2cccc(I)c2)cc1 | 22 |
| CNc1ccc(/C=C/c2ccc(OCCOCCOCCOCCOCCOCCOCCOCCF)cc2)cc1 | 9 |
| CNc1ccc(/C=C/c2ccc(OCCOCCOCCOCCOCCOCCOCCF)cc2)cc1 | 8.2 |
| CNc1ccc(/C=C/c2ccc(OCCOCCOCCOCCOCCOCCOCCOCCOCCOCCF)cc2)cc1 | 12.2 |
| Oc1ccc(/C=C/c2cccc(I)c2)cc1 | 32 |

Now from value to compound:

| Ki [nM] | Compound |
| --- | --- |
| 4.5 | CN(C)c1ccc(/C=C/c2cccc(I)c2)cc1 |
| 7.5 | CNc1ccc(/C=C/c2ccc(OCCOCCOCCOCCOCCOCCF)cc2)cc1 |
| 2.87 | CNc1ccc(/C=C/c2ccc(OCCOCCOCC[18F])nc2)cc1 [FLORBETAPIR F 18] |
| 5 | CNc1ccc(/C=C/c2ccc(OCC(CO)CF)cc2)cc1 (centres undefined) |
| 7.7 | CN(C)c1ccc(/C=C/c2ccccc2I)cc1 |
| 2.3 | CN(C)c1ccc(/C=C/c2nc3ccccc3s2)cc1 |
| 0.74 | CNc1ccc(-c2nc3ccc(O)cc3s2)cc1F [FLUTEMETAMOL] |
| 1.7 | CNc1ccc(-c2nc3ccc(O)cc3s2)cn1 |
| 2 | CN(C)c1ccc(/C=C/c2ccc(I)cc2)cc1 |
